{"data": "Results collected from several papers", "note": "Lines come from different studies, so protocols differ."}
{"Compound": "COc1cc(/C=C/C(=O)/C=C(O)/C=C/c2c[nH]c3ccccc23)ccc1O", "cell line": "CHO-K1", "observed": "cell growth or viability", "technique": "SRB", "time": "72 h", "IC50": "23.3 µM"}
{"Compound": "COc1ccccc1/C=C/CNCC(O)COc1ccc2[nH]ccc2c1 (stereo not shown)", "cell line": "NCI-H1299", "observed": "cell growth or viability", "technique": "CCK-8", "time": "72 h", "IC50": "25.3 µM"}
{"Compound": "COc1cc(/C=C/C(=O)CC(=O)/C=C/c2ccc(O)c(OC)c2)ccc1O", "cell line": "CHO-K1", "observed": "cell growth or viability", "technique": "SRB", "time": "72 h", "IC50": "33.5 µM"}
{"Compound": "CCn1c(-c2nnc(NC(=O)c3cc4c([nH]c5ccccc54)c(-c4ccc(C)cc4)n3)s2)cc2ccccc21", "cell line": "HL-60", "observed": "cell growth or viability", "technique": "MTT", "time": "72 h", "IC50": "39.6 µM"}
{"Compound": "COc1cc(/C=C/C(=O)CC(=O)/C=C/c2ccc(O)c(OC)c2)ccc1O", "cell line": "CHO-K1", "observed": "cell growth or viability", "technique": "MTT", "time": "72 h", "IC50": "44.9 µM"}
{"Compound": "O=C(O)Cc1ccccc1Nc1c(Cl)cccc1Cl", "cell line": "RAW264.7", "observed": "TNF-α release", "action": "inhibitor", "setting": "LPS-stimulated", "IC50": "21.3 µM"}
{"Compound": "O=C(/C=C(/C=C/c1cccnc1)NCCO)/C=C/c1cccnc1", "cell line": "CHO-K1", "observed": "cell growth or viability", "technique": "MTT", "time": "72 h", "IC50": "> 75 µM"}
{"Compound": "C=CCn1c(-c2ccc(OC)c(OC)c2)nc2ccccc21", "cell line": "human Rhabdomyosarcoma cell", "observed": "cell growth or viability", "technique": "MTT", "IC50": "50.4 µM"}
{"Compound": "O=C(/C=C(O)/C=C/c1cccnc1)/C=C/c1c[nH]c2ccccc12", "cell line": "CHO-K1", "observed": "cell growth or viability", "technique": "SRB", "time": "72 h", "IC50": "24.3 µM"}
{"Compound": "Cc1ccc2nc(-c3ccc(Cl)c(Cl)c3)n(Cc3ccccc3)c2c1", "cell line": "human Rhabdomyosarcoma cell", "observed": "cell growth or viability", "technique": "MTT", "IC50": "78.9 µM"}
{"Compound": "COc1cc2nccc(Oc3ccc(NC(=O)C4(C(=O)Nc5ccc(F)cc5)CC4)cc3)c2cc1OC", "cell line": "Rh30", "observed": "cell growth or viability", "time": "72 h", "IC50": "5.9 µM"}
{"Compound": "O=C1C=C(/C=C/c2cccnc2)N(CCCO)C(c2cccnc2)C1 (stereo not shown)", "cell line": "CHO-K1", "observed": "cell growth or viability", "technique": "SRB", "time": "72 h", "IC50": "> 75 µM"}
{"Compound": "CC(C)C[C@H](NC(=O)[C@H](Cc1ccccc1)NC(=O)c1cnccn1)B(O)O", "cell line": "NCI-H1437", "observed": "cell growth or viability", "technique": "ATP luminescence", "IC50": "0.013 µM"}
{"Compound": "c1ccc2c(-c3nc4ccccc4[nH]3)c3ccccc3cc2c1", "cell line": "human Rhabdomyosarcoma cell", "observed": "cell growth or viability", "technique": "MTT", "time": "48 h", "IC50": "7.66 µM"}
{"Compound": "COCCNC(=C\\C(=O)/C=C/c1cccnc1)/C=C/c1cccnc1", "cell line": "CHO-K1", "observed": "cell growth or viability", "technique": "SRB", "time": "72 h", "IC50": "71.7 µM"}
{"Compound": "COc1ccccc1NCC(O)COc1cccc2[nH]c3ccccc3c12 (stereo not shown)", "cell line": "NCI-H1299", "observed": "cell growth or viability", "technique": "CCK-8", "time": "72 h", "IC50": "> 100 µM"}
{"Compound": "O=[N+]([O-])c1ccc(-c2nc3ccccc3[nH]2)cc1", "cell line": "human Rhabdomyosarcoma cell", "observed": "cell growth or viability", "technique": "MTT", "time": "48 h", "IC50": "23.4 µM"}
{"Compound": "Cn1nnc2c(C(N)=O)ncn2c1=O", "cell line": "D54", "observed": "cell growth or viability", "technique": "resazurin", "time": "7 days", "IC50": "12 µM"}
{"Compound": "COc1cc(/C=C/C(=O)/C=C(O)/C=C/c2ccccn2)ccc1O", "cell line": "CHO-K1", "observed": "cell growth or viability", "technique": "SRB", "time": "72 h", "IC50": "30.9 µM"}
{"Compound": "Cc1ccc2nc(-c3c4ccccc4cc4ccccc34)[nH]c2c1", "cell line": "human Rhabdomyosarcoma cell", "observed": "cell growth or viability", "technique": "MTT", "time": "48 h", "IC50": "27 µM"}
{"Compound": "COc1ccccc1/C=C/CNCC(O)COc1ccncc1 (stereo not shown)", "cell line": "NCI-H1299", "observed": "cell growth or viability", "technique": "CCK-8", "time": "72 h", "IC50": "34.1 µM"}
{"Compound": "Cc1ccc2nc(-c3ccc([N+](=O)[O-])cc3)n(Cc3ccc(Cl)cc3)c2c1", "cell line": "human Rhabdomyosarcoma cell", "observed": "cell growth or viability", "technique": "MTT", "IC50": "7.33 µM"}
{"Compound": "COc1cc(/C=C/C(=O)/C=C(O)/C=C/c2ccncc2)ccc1O", "cell line": "CHO-K1", "observed": "cell growth or viability", "technique": "MTT", "time": "72 h", "IC50": "13.3 µM"}
{"Compound": "Cc1ccc2nc(-c3ccc(Cl)cc3Cl)[nH]c2c1", "cell line": "human Rhabdomyosarcoma cell", "observed": "cell growth or viability", "technique": "MTT", "time": "48 h", "IC50": "29.9 µM"}
{"Compound": "CC(C)(C)Nc1c(-c2ccc(N)cc2)nc2ccccn12", "cell line": "Vero", "observed": "cell growth or viability", "technique": "MTT", "time": "48 h", "IC50": "91 µM"}
